Screens: PubChem BioAssay, several laboratories
Rows were chosen to be rich in hits. Some 1.7% of all compounds tested hit in one or more screens of this group.
PP5 primary: PP5 (human) phosphatase inhibition; purified PP5c, OMFP substrate fluorescence; inhibition, % at 6.7 µM; hit rate 0.18% among 320,000;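 active = inhibition above the campaign's mean inhibition across all tested compounds plus 3 SD, cut at about 9.5% in these data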;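 note: 0% = DMSO only and 100% = 100 µM cantharidin control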
JMJD2C inh: human JMJD2C demethylase inhibition; inhibition, % at 2.35 µM; hit rate 0.069% among 330,000; AID 2099; GST-JMJD2C(1-420) H3K9me3 demethylation, DELFIA europium; Q9H3R0;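 active = more than half of a compound's replicate wells show inhibition beyond 50%, single wells judged on their own value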;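 note: signal counts dimethyl H3K9 product captured on neutravidin plate; 0% = median of DMSO wells and 100% = 0.3 times that DMSO median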
Target sequence (Q9H3R0 1-420 limits assumed): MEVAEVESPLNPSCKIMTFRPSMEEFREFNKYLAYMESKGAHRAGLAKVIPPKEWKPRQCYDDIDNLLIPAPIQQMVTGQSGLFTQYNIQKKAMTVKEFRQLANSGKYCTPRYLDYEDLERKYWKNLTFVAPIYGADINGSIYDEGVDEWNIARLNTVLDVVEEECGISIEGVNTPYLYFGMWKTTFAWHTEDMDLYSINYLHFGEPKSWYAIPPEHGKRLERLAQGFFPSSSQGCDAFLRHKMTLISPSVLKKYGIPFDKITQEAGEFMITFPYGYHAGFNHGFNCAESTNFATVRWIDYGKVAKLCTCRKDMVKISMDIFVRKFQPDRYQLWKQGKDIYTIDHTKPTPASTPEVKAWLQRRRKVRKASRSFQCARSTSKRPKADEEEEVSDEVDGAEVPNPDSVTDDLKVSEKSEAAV
HTR2A ag: agonists of mouse serotonin 5-HT2A receptor (HTR2A). P35363. CHO-K1 mHTR2A beta-arrestin complementation, luminescence; percent of 30 µM serotonin response. activation, % at 7.6 µM. hit rate 0.66% among 360,000;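 active = activation above a run cutoff, the mean activation of all tested compounds plus 3 SD, cut at about 14% in these data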;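 note: 0% = plate median of compound wells and 100% = 30 µM serotonin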
T cell modulator: T cell immune modulators affecting CD8 T cell-vesicle binding. 2C CD8+ T cell-vesicle binding, flow cytometry; stronger effect = lower value. response (vesicle binding), % at 7 µM. hit rate 0.068% among 330,000. AID 2052;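 active = response, share of CD8 T cells binding vesicles, and their 90th percentile fluorescence all below set limits, cut at about 80% in these data, passing the limit was not always enough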;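 note: values below 100% mean blocked vesicle binding to the CD8+ T cells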
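Material: murine 2C transgenic CD8+ T lymphocytes / Also added: QL9-peptide-loaded Drosophila micro-vesicles bearing Ld, ICAM-1 and B7-1 / Schedule: binding step 1.5 h, 37 °C, antibody labelling 20 min, ice / Signal: flow cytometry, PE anti-B7-1 (FL2) versus Alexa647 anti-CD8 (FL8), PFA-fixed / Evaluation: percent CD8+ FL2 mean versus row control / Benchmarks: naked versus QL9-loaded vesicles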
PP1 counter: PP1-alpha (human) inhibition in PP5 counter-screen; purified PP1alpha, OMFP fluorescence; inhibition, % at 6.7 µM; hit rate 0.9% among 320,000;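 active = inhibition above the mean inhibition of all tested compounds plus 3 SD, computed separately for each screening campaign, cut at about 15% in these data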
* hit, by the source's call; i = inactive; nt = no result given.

SMILES	PP5 primary	JMJD2C inh	HTR2A ag	T cell modulator	PP1 counter
CC(=O)c1csc(-c2cccc(-c3nc4ccc(Cl)cn4c3NC3CCCCC3)c2)c1	6	36	2	0.0*	2
O=C(COc1ccccc1)Nc1nnc(-c2ccc(Cl)s2)o1	1	2	0	i	19*
CCn1c(SCC(=O)NCC2CCCO2)nnc1-c1c[nH]c2ccccc12 (configuration not stated)	2	11	-2	0.0*	2
C#CCOCCOCCOCCNc1nc(N2CCN(C(=O)CCCCCCCCCCNC(=O)[C@H](CCCCN)n3cc(CCO)nn3)CC2)nc(N2CCN(C(=O)CCCCCCCCCCNC(=O)[C@H](CCCCN)n3cc(CCCC(=O)O)nn3)CC2)n1	1	nt	-1	326	0
CCN(CC)c1ccc(/C=N/NC(=O)Cc2cccs2)c(O)c1	5	8	0	574	16*
CNC(=S)N1CCN(c2c(F)cc3c(=O)c(C(=O)O)cn(C4CC4)c3c2OC)CC1C (configuration not stated)	5	-1	3	179	16*
O=c1cc(NC2CCCCCC2)[nH]c(=O)[nH]1	-5	54*	1	274	-2
O=C(N/N=C/c1ccc(-c2ccc(Br)cc2)o1)c1ccc2c(c1)OCO2	5	-1	2	312	16*
CCC/C(=N\NC(=O)c1cccc(C)c1)c1ccccc1	1	7	-4	252	-4
O=c1c2ccc(Cl)cc2nc(-c2cccc(C(F)(F)F)c2)n1O	3	0	3	302	16*
Cc1cc(C(=O)CN2C(=O)C(=O)N(Cc3ccco3)C2=O)c(C)n1CCc1ccc(F)cc1	5	2	-1	341	17*
COC(=O)C(C)NC(=S)N1CCN(c2c(F)cc3c(=O)c(C(=O)O)cn(C4CC4)c3c2OC)CC1C (configuration not stated)	3	-6	-3	112	16*
C(=C\c1ccccc1)/CN1CCN(C(CCc2ccccc2)c2nnnn2C2CCCC2)CC1 (configuration not stated)	nt	nt	-11	nt	nt
CCCn1c(N)c(Sc2ccccc2)c(=O)n(CCC)c1=O	-1	9	18*	230	-4
Cn1cc(CNCc2ccc(-n3cccn3)cc2)c(-c2ccccc2F)n1	3	1	12	196	1
O=C(NC1CCN(c2ncccn2)CC1)c1ccccc1F	2	17	-5	127	-2
Cc1c(C(=O)NCC2CCCO2)oc2ccc(Br)cc12 (configuration not stated)	0	20	0	450	-1
CN(C(=O)c1ccc2c(c1)C(=O)N(CCC1=CCCCC1)C2=O)C1CCCCC1	4	-7	-1	34	5
CCn1c(COc2ccccc2)nnc1SCC(=O)NC1CC1	0	11	4	522	-7
O=C(O)c1ccc(CSc2nc(-c3ccc(Cl)cc3)cc(C(F)(F)F)n2)cc1	4	10	0	260	17*
O=C(COC(=O)CCN1C(=O)C2CC=CCC2C1=O)NCCc1ccccc1 (configuration not stated)	3	-13	6	272	1
C[C@H]1COc2c(N3CCN(C)CC3)c(F)cc3c(=O)c(C(=O)O)cn1c23	3	-2	7	268	0
Cc1ccc(-c2csc3ncnc(SCc4ccc(C(=O)O)cc4)c23)cc1	3	nt	-7	379	16*
O=C(O)c1ccc2c(c1)C(=O)N(CCC1=CCCCC1)C2=O	4	101*	7	123	0
O=C(O)c1cn(Cc2ccccc2)c2ccc(Cl)cc2c1=O	1	-5	-9	i	17*
Cc1ccc(NS(=O)(=O)c2ccccc2F)cc1S(=O)(=O)N1CCCCCC1	nt	nt	3	nt	nt
CN(C)c1ccc(C(=O)Nc2nnc(C3=COCCO3)o2)cc1	1	8	1	408	2
CN(C(=O)COC(=O)c1ccc(Br)c(S(=O)(=O)N2CCOCC2)c1)C1CCCCC1	nt	-1	-4	395	nt
